# Measured values: ChEMBL document CHEMBL1142145, “Posaconazole prophylaxis in experimental systemic zygomycosis” (2007)
# Calls of active or inactive are those of the source. No cut-off for these calls is given here.
# What was measured:
# Rhizopus arrhizus [1] = experiment: Antimicrobial activity against Rhizopus oryzae 4570; type: functional
# Outline: (§1)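 CLSI M38-A broth microdilution. Isolates were grown on Sabouraud dextrose agar for 5 days at 35°C, and conidia were harvested in 0.85% saline. The final inoculum was about 10^4 CFU/ml, set by hemocytometer. Drug range 0.015–8.0 µg/ml; plates incubated at 35°C for 21–26 h. MIC was the lowest concentration with no discernible growth. Each strain was tested in quintuplicate.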
# Rhizopus arrhizus [2] = experiment: Antimicrobial activity against Rhizopus oryzae 4745; type: functional; outline: as §1
# Lichtheimia corymbifera [3] = experiment: Antimicrobial activity against Absidia corymbifera 4535; type: functional; outline: as §1
# Mus musculus [4] = experiment: Increase in survival of Rhizopus oryzae 4570 infected neutropenic CD1 mouse at 1 mg/kg/day, ip; type: functional, organism-based
# Outline: (§2)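 Male CD1 mice (25 g) made neutropenic with cyclophosphamide 200 mg/kg i.p. on […], +1 and +4 relative to infection. […] Inocula per mouse: R. oryzae 4570, 5 x 10^6; A. corymbifera, 5 x 10^5; R. oryzae 4745, 2 x 10^6 or 1 x 10^5. Deaths were recorded daily to day 10, with 13–18 mice/group and log-rank comparison.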
# Lichtheimia corymbifera [5] = experiment: Percentage of infected lung in neutropenic CD1 mouse infected with Absidia corymbifera 4535 at 1 mg/kg/day, ip; type: functional; details: route intraperitoneal
# Outline: (§3)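 They were infected i.v. with R. oryzae 4570 (5 x 10^6 spores) or A. corymbifera (5 x 10^5 spores). On day 3 brain, lungs, spleen and kidneys were homogenized in 2 ml saline and plated whole on SDA (detection limit 1 CFU/organ). Value is % culture-positive organs; 8 mice/group.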
# Lichtheimia corymbifera [6] = experiment: Percentage of infected spleen in neutropenic CD1 mouse infected with Absidia corymbifera 4535 at 1 mg/kg/day, ip; type: functional; details: route intraperitoneal; outline: as §3
# Lichtheimia corymbifera [7] = experiment: Percentage of infected kidney in neutropenic CD1 mouse infected with Absidia corymbifera 4535 at 1 mg/kg/day, ip; type: functional; details: route intraperitoneal; outline: as §3
# Mus musculus [8] = experiment: Increase in survival of Absidia corymbifera 4535 infected neutropenic CD1 mouse at 1 mg/kg/day, ip; type: functional, organism-based; outline: as §2
# Mus musculus [9] = experiment: Increase in survival of neutropenic CD1 mouse infected with 2 mega Rhizopus oryzae 4745 at 1 mg/kg/day, ip; type: functional, organism-based; outline: as §2
# Mus musculus [10] = experiment: Increase in survival of neutropenic CD1 mouse infected with 0.1 mega Rhizopus oryzae 4745 at 1 mg/kg/day, ip; type: functional, organism-based; outline: as §2
# Rhizopus arrhizus [11] = experiment: Reduction of number of infection foci in Rhizopus oryzae 4570 infected neutropenic CD1 mouse kidney at 1 mg/kg/day, ip; type: functional, organism-based
# Outline: (§4)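 On day 3 brains and kidneys were formalin-fixed and stained with Grocott-Gomori methenamine silver. At least two blinded observers counted hyphal foci and measured their size over 20 consecutive fields (15.7 mm2/section). Data are means ± SEM, 5 mice/group, ANOVA with Bonferroni.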
# Lichtheimia corymbifera [12] = experiment: Reduction of number of infection foci in Absidia corymbifera 4535 infected neutropenic CD1 mouse kidney at 1 mg/kg/day, ip; type: functional, organism-based; outline: as §4
# Rhizopus arrhizus [13] = experiment: Reduction of infection foci size in Rhizopus oryzae 4570 infected neutropenic CD1 mouse kidney at 1 mg/kg/day, ip; type: functional, organism-based; outline: as §4
# Lichtheimia corymbifera [14] = experiment: Reduction of infection foci size in Absidia corymbifera 4535 infected neutropenic CD1 mouse kidney at 1 mg/kg/day, ip; type: functional, organism-based; outline: as §4
# Lichtheimia corymbifera [15] = experiment: Percentage of infected brain in neutropenic CD1 mouse infected with Absidia corymbifera 4535 at 30 mg/kg/day, po; type: functional
# Outline: (§5)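 Neutropenic CD1 mice received three daily oral prophylactic doses, the last 2 h before i.v. challenge: R. oryzae 4570 at 5 x 10^6 or A. corymbifera at 5 x 10^5 spores/mouse. On day 3 mice were killed. Brain, lungs, spleen and kidneys were homogenized in 2 ml saline and plated whole on SDA; detection limit 1 CFU/organ. Read-out was percent culture-positive organs, eight mice per group.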
# Rhizopus arrhizus [16] = experiment: Percentage of infected lung in neutropenic CD1 mouse infected with Rhizopus oryzae 4570 at 30 mg/kg/day, po; type: functional; outline: as §5
# Lichtheimia corymbifera [17] = experiment: Percentage of infected lung in neutropenic CD1 mouse infected with Absidia corymbifera 4535 at 30 mg/kg/day, po; type: functional; outline: as §5
# Rhizopus arrhizus [18] = experiment: Percentage of infected spleen in neutropenic CD1 mouse infected with Rhizopus oryzae 4570 at 30 mg/kg/day, po; type: functional; outline: as §5
# Lichtheimia corymbifera [19] = experiment: Percentage of infected spleen in neutropenic CD1 mouse infected with Absidia corymbifera 4535 at 30 mg/kg/day, po; type: functional; outline: as §5
# Rhizopus arrhizus [20] = experiment: Percentage of infected kidney in neutropenic CD1 mouse infected with Rhizopus oryzae 4570 at 30 mg/kg/day, po; type: functional; outline: as §5
# Lichtheimia corymbifera [21] = experiment: Percentage of infected kidney in neutropenic CD1 mouse infected with Absidia corymbifera 4535 at 30 mg/kg/day, po; type: functional; outline: as §5
# Mus musculus [22] = experiment: Increase in survival of Rhizopus oryzae 4570 infected neutropenic CD1 mouse at 20 mg/kg/day, po; type: functional, organism-based
# Outline: (§6)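 Male CD1 mice (25 g) were made neutropenic with i.p. cyclophosphamide, 200 mg/kg, on days […] and +4 postinfection. Oral gavage dosing (200 µl) was given daily for 3 days, the last dose 2 h before i.v. challenge; controls received PEG 200. Challenge per mouse: R. oryzae 4570, 5 x 10^6 spores; A. corymbifera, 5 x 10^5; R. oryzae 4745, 1 x 10^5. Deaths were recorded daily to day 10, moribund mice counted dead next day. 13–18 mice per group; log rank test.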
# Mus musculus [23] = experiment: Increase in survival of Rhizopus oryzae 4570 infected neutropenic CD1 mouse at 80 mg/kg/day, po; type: functional, organism-based; outline: as §6
# Mus musculus [24] = experiment: Increase in survival of Absidia corymbifera 4535 infected neutropenic CD1 mouse at 20 mg/kg/day, po; type: functional, organism-based; outline: as §6
# Mus musculus [25] = experiment: Increase in survival of Absidia corymbifera 4535 infected neutropenic CD1 mouse at 80 mg/kg/day, po; type: functional, organism-based; outline: as §6
# Mus musculus [26] = experiment: Increase in survival of neutropenic CD1 mouse infected with 0.1 mega Rhizopus oryzae 4745 at 50 mg/kg/day, po; type: functional, organism-based; outline: as §6
# Rhizopus arrhizus [27] = experiment: Reduction of number of infection foci in Rhizopus oryzae 4570 infected neutropenic CD1 mouse kidney at 30 mg/kg/day, po; type: functional, organism-based
# Outline: (§7)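 Neutropenic CD1 mice were given oral prophylaxis for 3 days, then i.v. challenge with R. oryzae 4570 (5 x 10^6 spores) or A. corymbifera (5 x 10^5). On day 3, brain and kidney were formalin-fixed, paraffin-embedded and stained with Grocott-Gomori methenamine silver. Number and size of hyphal foci were scored blind by at least two observers in 20 consecutive fields (15.7 mm2 per section). Values are mean ± SEM from 5 mice per group; ANOVA with Bonferroni correction.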
# Rhizopus arrhizus [28] = experiment: Reduction of number of infection foci in Rhizopus oryzae 4570 infected neutropenic CD1 mouse brain at 30 mg/kg/day, po; type: functional, organism-based; outline: as §7
# Lichtheimia corymbifera [29] = experiment: Reduction of number of infection foci in Absidia corymbifera 4535 infected neutropenic CD1 mouse kidney at 30 mg/kg/day, po; type: functional, organism-based; outline: as §7
# Lichtheimia corymbifera [30] = experiment: Reduction of number of infection foci in Absidia corymbifera 4535 infected neutropenic CD1 mouse brain at 30 mg/kg/day, po; type: functional, organism-based; outline: as §7
# Rhizopus arrhizus [31] = experiment: Reduction of infection foci size in Rhizopus oryzae 4570 infected neutropenic CD1 mouse kidney at 30 mg/kg/day, po; type: functional, organism-based; outline: as §7
# Rhizopus arrhizus [32] = experiment: Reduction of infection foci size in Rhizopus oryzae 4570 infected neutropenic CD1 mouse brain at 30 mg/kg/day, po; type: functional, organism-based; outline: as §7
# Lichtheimia corymbifera [33] = experiment: Reduction of infection foci size in Absidia corymbifera 4535 infected neutropenic CD1 mouse kidney at 30 mg/kg/day, po; type: functional, organism-based; outline: as §7
# Lichtheimia corymbifera [34] = experiment: Reduction of infection foci size in Absidia corymbifera 4535 infected neutropenic CD1 mouse brain at 30 mg/kg/day, po; type: functional, organism-based; outline: as §7
# Rhizopus arrhizus [35] = experiment: Percentage of infected brain in neutropenic CD1 mouse infected with Rhizopus oryzae 4570 at 30 mg/kg/day, po; type: functional; outline: as §5
compound,measurement,setting,value
C[C@@H]1[C@H](O)[C@@H](C)/C=C/C=C/C=C/C=C/C=C/C=C/C=C/[C@H](O[C@@H]2O[C@H](C)[C@@H](O)[C@H](N)[C@@H]2O)C[C@@H]2O[C@](O)(C[C@@H](O)C[C@@H](O)[C@H](O)CC[C@@H](O)C[C@@H](O)CC(=O)O[C@H]1C)C[C@H](O)[C@H]2C(=O)O [AMPHOTERICIN B],MIC,Rhizopus arrhizus [1],2 µg/mL
same,MIC,Rhizopus arrhizus [2],0.5 µg/mL
same,MIC,Lichtheimia corymbifera [3],1 µg/mL
same,Activity,Mus musculus [4],Active
same,Activity,Lichtheimia corymbifera [5],25%
same,Activity,Lichtheimia corymbifera [6],100%
same,Activity,Lichtheimia corymbifera [7],62.5%
same,Activity,Mus musculus [8],Active
same,Activity,Mus musculus [9],Active
same,Activity,Mus musculus [10],Active
same,Activity,Rhizopus arrhizus [11],Active
same,Activity,Lichtheimia corymbifera [12],Active
same,Activity,Rhizopus arrhizus [13],Active
same,Activity,Lichtheimia corymbifera [14],Active
CC[C@@H]([C@H](C)O)n1ncn(-c2ccc(N3CCN(c4ccc(OC[C@@H]5CO[C@@](Cn6cncn6)(c6ccc(F)cc6F)C5)cc4)CC3)cc2)c1=O [POSACONAZOLE],MIC,Rhizopus arrhizus [1],1 µg/mL
same,MIC,Rhizopus arrhizus [2],1 µg/mL
same,MIC,Lichtheimia corymbifera [3],0.25 µg/mL
same,Activity,Lichtheimia corymbifera [15],62.5%
same,Activity,Rhizopus arrhizus [16],100%
same,Activity,Lichtheimia corymbifera [17],12.5%
same,Activity,Rhizopus arrhizus [18],100%
same,Activity,Lichtheimia corymbifera [19],100%
same,Activity,Rhizopus arrhizus [20],100%
same,Activity,Lichtheimia corymbifera [21],75%
same,Activity,Mus musculus [22],inactive
same,Activity,Mus musculus [23],inactive
same,Activity,Mus musculus [24],Active
same,Activity,Mus musculus [25],Active
same,Activity,Mus musculus [26],Active
same,Activity,Rhizopus arrhizus [27],Active
same,Activity,Rhizopus arrhizus [28],inactive
same,Activity,Lichtheimia corymbifera [29],Active
same,Activity,Lichtheimia corymbifera [30],Active
same,Activity,Rhizopus arrhizus [31],Active
same,Activity,Rhizopus arrhizus [32],inactive
same,Activity,Lichtheimia corymbifera [33],Active
same,Activity,Lichtheimia corymbifera [34],Active
same,Activity,Rhizopus arrhizus [35],100%
